High-throughput results: PubChem, The Scripps Research Institute Molecular Screening Center
RBBP9 inhibitor – blocks human serine hydrolase RBBP9; recombinant RBBP9, FP-Rh probe fluorescence polarization; O75884; inhibition, % at 7.94 µM; actives 0.2% (n = 220,000); AID 1515;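 active = inhibition above the campaign mean of all tested compounds plus 3 SD, cut at about 14% in these data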
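Test system: recombinant human RBBP9; Timing: 30 min then 45 min, 25 °C; Detection: fluorescence polarization; Control set: RBBP9 with DMSO as uninhibited control, no-protein wells as full inhibition; Compound dosing: one concentration, 7.94 µM nominal, 0.794% DMSO; Probe or stimulus: FP-Rh activity-based probe, 375 nM before mixing.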
GSTO1 inh – blocks human GSTO1 in RBBP9 counter-screen; P78417; recombinant GSTO1, activity-based probe fluorescence polarization; inhibition, % at 5.96 µM; actives 1.1% (n = 300,000); AID 1974;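 active = inhibition above the campaign mean inhibition plus 3 SD, cut at about 35% in these data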
Target sequence (P78417 whole entry, looked up): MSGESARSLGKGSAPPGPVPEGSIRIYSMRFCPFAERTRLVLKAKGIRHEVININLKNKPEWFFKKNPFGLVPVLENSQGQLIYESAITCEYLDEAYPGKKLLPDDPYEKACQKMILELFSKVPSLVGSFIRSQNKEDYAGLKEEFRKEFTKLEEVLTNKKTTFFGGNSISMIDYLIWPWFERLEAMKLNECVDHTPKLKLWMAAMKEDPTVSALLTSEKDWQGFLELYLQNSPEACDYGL
SIAE inh – blocks human sialic acid acetylesterase. Q9HAT2. SIAE FP-Rh probe binding, fluorescence polarization. inhibition, % at 9.66 µM. actives 0.69% (n = 370,000). AID 1053197;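 active = inhibition above a cutoff: mean of compounds within the control limits plus 3 SD of those, cut at about 17% in these data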
Target sequence (Q9HAT2 whole entry, looked up): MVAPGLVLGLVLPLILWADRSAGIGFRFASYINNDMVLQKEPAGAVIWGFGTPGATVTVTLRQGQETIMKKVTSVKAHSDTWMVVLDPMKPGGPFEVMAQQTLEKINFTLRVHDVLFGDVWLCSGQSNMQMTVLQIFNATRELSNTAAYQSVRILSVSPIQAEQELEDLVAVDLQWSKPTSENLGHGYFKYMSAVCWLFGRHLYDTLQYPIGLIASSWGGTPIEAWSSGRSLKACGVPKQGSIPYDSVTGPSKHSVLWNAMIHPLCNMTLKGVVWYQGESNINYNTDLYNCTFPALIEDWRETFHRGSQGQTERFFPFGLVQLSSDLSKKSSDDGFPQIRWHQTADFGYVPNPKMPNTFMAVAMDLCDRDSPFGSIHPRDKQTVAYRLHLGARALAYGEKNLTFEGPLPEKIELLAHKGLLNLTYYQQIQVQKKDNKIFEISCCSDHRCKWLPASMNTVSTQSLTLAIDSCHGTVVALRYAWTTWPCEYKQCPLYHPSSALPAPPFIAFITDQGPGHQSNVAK
PRMT1 inh – blocks human protein arginine methyltransferase 1; Q99873; recombinant PRMT1, activity-based probe fluorescence polarization; inhibition, % at 2.79 µM; actives 1.3% (n = 370,000); AID 652257;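 active = inhibition above about 21% made by adding two undisclosed values, limit read from the data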
PAD4 inh – blocks human protein arginine deiminase 4. inhibition, % at 6.36 µM. AID 485272. recombinant PAD4, RCA probe fluorescence polarization. actives 0.41% (n = 330,000). Q9UM07;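 active = percent inhibition above a cutoff equal to the mean of all tested compounds plus 3 SD, cut at about 15% in these data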
PAD4 confirm – confirmation of human PAD4 inhibitors | actives 28% (n = 1,200) | recombinant PAD4, RCA probe fluorescence polarization | shares compounds with PAD4 inh | inhibition, % at 6.36 µM;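 active = mean inhibition across replicates above the hit cutoff set by the earlier primary screen, cut at about 15% in these data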;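 also: inhibitors block active-site labeling by the probe so polarization falls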
PRMT1 confirm – confirmation of human PRMT1 inhibitors. shares compounds with PRMT1 inh. recombinant His-PRMT1, activity-based probe fluorescence polarization. inhibition, % at 2.79 µM. actives 42% (n = 3,300);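 active = mean inhibition across replicates above the hit cutoff derived for the earlier primary screen, cut at about 22% in these data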
SIAE inh conf – confirmation of human SIAE inhibitors | inhibition, % at 9.66 µM | SIAE FP-Rh activity-based probe, fluorescence polarization | shares compounds with SIAE inh | actives 13% (n = 2,300);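 active = mean inhibition of the replicates above the hit cutoff set in the primary screen, cut at about 17% in these data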;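 also: inhibitors lower polarization as more probe stays unbound to SIAE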
Of the large screens only hits and unclear results are named; the others gave an inactive call (follow-up assays come after a bar, where shown). This is a sample that favours compounds with a hit; in the whole collection about 2.7% have one here.

CCCCCCCCN1C(=O)[C@H](CC(=O)N2CCN(C(=O)C3CC3)CC2)C[C@@]2(C(=O)OCC)CCCC=C12	none (no result: RBBP9 inhibitor, GSTO1 inh, PAD4 inh)
COCCN(CC(=O)Nc1cccc(C)c1C)C(=O)c1oc2c(Cl)cccc2c1C	SIAE inh 28 (no result: RBBP9 inhibitor, GSTO1 inh) | SIAE inh conf inactive
CCOC(=O)C1=C(N)n2c(s/c(=C\c3ccco3)c2=O)=C(C(=O)OC(C)C)C1c1ccco1 (centres undefined)	PRMT1 inh 43 | PRMT1 confirm inactive
Nc1c(C(=O)c2ccccc2)sc2nsc(SCCN3CCCC3)c12	PRMT1 inh 27 | PRMT1 confirm inactive
CC(C)N(C(=O)CN1C(=O)C(=O)c2ccccc21)c1ccccc1	none
CC(=O)Nc1cc(-c2ccccc2N(C)C)cn2c(-c3cccc(C(F)(F)F)c3)cnc12	SIAE inh 18, PRMT1 inh 99 (no result: RBBP9 inhibitor, GSTO1 inh, PAD4 inh) | PRMT1 confirm inactive | SIAE inh conf inactive
Cc1ccc(C)c(N2C(=N)S/C(=C\c3ccc(-c4ccccc4C(=O)O)o3)C2=O)c1	none
C=C1CCC[C@]2(C)C[C@H]3OC(=O)C(CNCCN(CC)CC)[C@H]3CC12 (some centres undefined)	SIAE inh 22 (no result: RBBP9 inhibitor) | SIAE inh conf inactive
Cc1ccc(C2=C(CC(=O)O)C(=O)CC2)cc1	none
COC(=O)c1ccccc1-c1c2ccc(=N)cc-2oc2cc(N)ccc12	SIAE inh active, PRMT1 inh active, PAD4 inh active (no result: RBBP9 inhibitor, GSTO1 inh) | PAD4 confirm 145 | SIAE inh conf active
COc1cc(OC)c(C2N(C)c3ccccc3N2C)cc1OC	none (no result: SIAE inh, PRMT1 inh)
COc1ccccc1/C=N/NC(=O)c1ccc(-c2ccccc2)cc1	none
OC(c1ccc(F)c(F)c1)c1ncc(-c2ccc(Cl)cc2)[nH]1 (centres undefined)	none (no result: RBBP9 inhibitor, GSTO1 inh, PAD4 inh)
CCN(CC)C(=O)c1cn(-c2cccc(OC)c2)c(=O)c2ccccc12	SIAE inh 21 (no result: RBBP9 inhibitor) | SIAE inh conf inactive
CNc1ccccc(-c2ccc3ccccc3n2)c1=O	SIAE inh 21, PRMT1 inh 24, PAD4 inh 20 | PAD4 confirm inactive | SIAE inh conf inactive
COc1cccc(CNc2nc3cc(-c4ccsc4)sc3c(=O)n2C)c1OC	none (no result: RBBP9 inhibitor, GSTO1 inh, PAD4 inh)
c1ccc(OCCNc2nc(NCC3CC3)nc3cc(-c4ccccc4)sc23)cc1	SIAE inh 22 (no result: RBBP9 inhibitor, GSTO1 inh, PAD4 inh) | SIAE inh conf 21
Cn1c(=O)c(Nc2ccc(Cl)cc2)c2c3c(cccc31)C(=O)c1ccccc1-2	SIAE inh 31, PRMT1 inh 93, PAD4 inh 33 | PAD4 confirm 50 | SIAE inh conf 35
Cc1ccc(C2CC(=O)Oc3cc(O)ccc32)cc1 (centres undefined)	SIAE inh 19, PAD4 inh 60 | PAD4 confirm 63 | SIAE inh conf inactive
CCN1/C(=C/C=C/c2oc3ccc(-c4ccccc4)cc3[n+]2CC)Oc2ccc(-c3ccccc3)cc21	SIAE inh 68, PAD4 inh 63 | PAD4 confirm 45 | SIAE inh conf inactive
O=C1c2cccc3c(O)ccc(c23)C(=O)N1c1ccc(Cl)cc1	SIAE inh 37, PRMT1 inh 174, PAD4 inh 34 (no result: RBBP9 inhibitor) | PAD4 confirm 31 | SIAE inh conf inactive
CCOC(=O)C1=C(N)n2c(s/c(=C\c3ccco3)c2=O)=C(C(=O)OCC)C1c1ccco1 (centres undefined)	none (no result: SIAE inh, PRMT1 inh)
O=C(c1ccc(Cl)cc1[N+](=O)[O-])N1CCN(c2ccccn2)CC1	none
O=[N+]([O-])c1ccccc1SNc1ccccc1	none (no result: RBBP9 inhibitor, GSTO1 inh, PAD4 inh)
Cc1cc(O)c(Sc2ncn[nH]2)cc1NS(=O)(=O)c1ccc(Cl)cc1	none (no result: RBBP9 inhibitor, GSTO1 inh)
COc1ccc(OC)c(N/C(C)=C/C(=O)c2ccncc2)c1	SIAE inh 21, PAD4 inh 23 (no result: RBBP9 inhibitor) | PAD4 confirm inactive | SIAE inh conf inactive
COc1ccc(N2CCN(CCC(=O)c3ccc4ccccc4c3)CC2)cc1	PRMT1 inh 44 (no result: RBBP9 inhibitor) | PRMT1 confirm 28
Cc1ccc2c(c1)Sc1c(ccc3ccccc13)N2	PRMT1 inh 26.4 | PRMT1 confirm inactive
O=C(CCCn1c(=S)[nH]c2ccc(Br)cc2c1=O)NCC1CCCO1 (centres undefined)	none
CN1/C(=C/C=C(C#N)C#N)C(C)(C)c2ccccc21	SIAE inh 25 | SIAE inh conf 81
CCCCN1C(=O)NC(c2ccc(OC)cc2)C(C(=O)OCc2ccccc2)=C1C (centres undefined)	none (no result: RBBP9 inhibitor)
COc1ccc(C(=O)NCc2nnc(SCC(=O)c3ccccc3)o2)cc1	none (no result: RBBP9 inhibitor)
Cc1ccc(F)c(NC(=S)Nc2cccc3ccccc23)c1	SIAE inh 18, PAD4 inh 18 (no result: RBBP9 inhibitor) | PAD4 confirm inactive | SIAE inh conf inactive
C/C(=C\C(=O)c1ccccc1)Nc1ccc(N2CCOCC2)cc1	SIAE inh 18, PAD4 inh 20 | PAD4 confirm inactive | SIAE inh conf inactive
CC1=NN(c2ccc(S(=O)(=O)O)cc2C)C(=O)C1	SIAE inh 20 | SIAE inh conf inactive
CCCOc1cccc(C2C(C(=O)c3ccco3)=C(O)C(=O)N2c2nnc(C)s2)c1 (centres undefined)	PRMT1 inh 32 (no result: RBBP9 inhibitor) | PRMT1 confirm inactive
Cc1ccc(S(=O)(=O)CCC(=O)c2cccc([N+](=O)[O-])c2)cc1	PRMT1 inh 83 (no result: RBBP9 inhibitor) | PRMT1 confirm 91
S=C(NCCCCN(Cc1ccc(Cl)cc1)c1ccc(Br)cn1)NCCCc1cnc[nH]1	SIAE inh 24 (no result: RBBP9 inhibitor, GSTO1 inh, PAD4 inh) | SIAE inh conf 28
COC(=O)c1ccc(NC(=O)C(OC)c2ccccc2)cc1 (centres undefined)	none
Cc1cc(O)ccc1N/C=C1\CCCC1=O	SIAE inh 46, PRMT1 inh 30, PAD4 inh 41 | PAD4 confirm inactive | SIAE inh conf inactive
O=C(c1ccccc1Oc1ccccc1)N1CCC(Oc2cccnc2)CC1	SIAE inh 20 (no result: RBBP9 inhibitor, GSTO1 inh, PAD4 inh) | SIAE inh conf inactive
COc1ccccc1NC(=O)CCCCC(=O)Nc1ccccc1OC	none (no result: RBBP9 inhibitor)
CCOC(=O)c1c(-c2ccc(OC)cc2)csc1/N=C/C1=C(O)CCCC1=O	none
CC(=O)Nc1ccc(N2C(=O)c3cccc4c(O)ccc(c34)C2=O)cc1	SIAE inh 26, PRMT1 inh 109, PAD4 inh 39 (no result: RBBP9 inhibitor) | PAD4 confirm 36 | SIAE inh conf 17
CCc1cc(SC#N)cc(C)c1N	none
COc1ccc(C(=O)/C=C/C(=O)N(CC(=O)NC2CCCCC2)Cc2cccs2)c(O)c1	PRMT1 inh 38.4 | PRMT1 confirm 65.1
COc1cc(OC)c2c(c1)OC(c1ccc(OC)c(OC)c1)C(O)C2=O (centres undefined)	none
O=C(NC1CCN(Cc2ccccc2)CC1)c1cc(S(=O)(=O)N2CCOCC2)ccc1Cl	PRMT1 inh 113.5 (no result: RBBP9 inhibitor, GSTO1 inh, PAD4 inh) | PRMT1 confirm inactive
COc1ccccc1NS(=O)(=O)c1cc(N2Cc3ccccc3C2=N)ccc1N1CCOCC1	PRMT1 inh 26.5 | PRMT1 confirm inactive
Cc1ccc(C)c(OCCC(=O)OCC(=O)N(C)c2c(N)n(Cc3ccccc3)c(=O)[nH]c2=O)c1	SIAE inh 18 (no result: RBBP9 inhibitor) | SIAE inh conf inactive
Nc1ccc(C(=O)O)cc1S(=O)(=O)O	SIAE inh 25 | SIAE inh conf inactive
